From ChEMBL document CHEMBL3217512, “Indole/triazole conjugates are selective inhibitors and inducers of bacterial biofilms” (Medchemcomm, 2013)

What was measured:
Staphylococcus aureus [1] = assay: Antimicrobial activity against methicillin-resistant Staphylococcus aureus BAA 44 assessed as effect on planktonic growth at PC75 after 2 to 24 hrs by colony count method; type: organism-based; conditions: in vivo
Staphylococcus aureus [2] = assay: Antimicrobial activity against methicillin-resistant Staphylococcus aureus BAA 44 assessed as effect on planktonic growth at PC50 after 2 to 24 hrs by colony count method; type: organism-based; conditions: in vivo
Staphylococcus aureus [3] = assay: Antimicrobial activity against methicillin-resistant Staphylococcus aureus BAA 44 assessed as effect on planktonic growth at PC25 after 2 to 24 hrs by colony count method; type: organism-based; conditions: in vivo
Staphylococcus aureus [4] = assay: Antimicrobial activity against methicillin-resistant Staphylococcus aureus BAA 44 assessed as effect on planktonic growth at PC75 after 2 to 24 hrs; type: organism-based; conditions: in vivo
Staphylococcus aureus [5] = assay: Antimicrobial activity against methicillin-resistant Staphylococcus aureus BAA 44 assessed as effect on planktonic growth at PC50 after 2 to 24 hrs; type: organism-based; conditions: in vivo
Staphylococcus aureus [6] = assay: Antimicrobial activity against methicillin-resistant Staphylococcus aureus BAA 44 assessed as effect on planktonic growth at PC25 after 2 to 24 hrs; type: organism-based; conditions: in vivo
Staphylococcus aureus [7] = assay: Antimicrobial activity against methicillin-resistant Staphylococcus aureus BAA 44 assessed as effect on planktonic growth at IC50 after 2 to 24 hrs by colony count method; type: organism-based; conditions: in vivo
Staphylococcus aureus [8] = assay: Antimicrobial activity against Staphylococcus aureus 29213 assessed as effect on planktonic growth at IC50 after 2 to 24 hrs by colony count method; type: organism-based; conditions: in vivo
Acinetobacter baumannii [9] = assay: Antimicrobial activity against Acinetobacter baumannii 19606 assessed as effect on planktonic growth at IC50 after 2 to 24 hrs by colony count method; design: species or system ATCC 19606
Escherichia coli [10] = assay: Antimicrobial activity against Escherichia coli K-12 ER2718 assessed as effect on planktonic growth at IC50 after 2 to 24 hrs by colony count method; type: organism-based
Staphylococcus aureus [11] = assay: Antimicrobial activity against methicillin-resistant Staphylococcus aureus BAA 44 assessed as effect on planktonic growth at IC50 after 2 to 24 hrs; type: organism-based; conditions: in vivo
Staphylococcus aureus [12] = assay: Antimicrobial activity against Staphylococcus aureus 29213 assessed as effect on planktonic growth at IC50 after 2 to 24 hrs; type: organism-based; conditions: in vivo
Acinetobacter baumannii [13] = assay: Antimicrobial activity against Acinetobacter baumannii 19606 assessed as effect on planktonic growth at IC50 after 2 to 24 hrs; design: species or system ATCC 19606
Escherichia coli [14] = assay: Antimicrobial activity against Escherichia coli K-12 ER2718 assessed as effect on planktonic growth at IC50 after 2 to 24 hrs; type: organism-based
Staphylococcus aureus [15] = assay: Induction of biofilm formation in methicillin-resistant Staphylococcus aureus BAA 44 at 50 uM after 24 hrs by crystal violet staining-based assay relative to control; type: functional
How it was run: (§1)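 Static biofilm development in MRSA, read out by crystal violet staining against an untreated control. Initial screen at 150 μM. Inhibitors then went to dose-response, with IC50 taken as the concentration giving 50% inhibition of biofilm growth. Induction was judged at 50 μM: under 50% induction counted as "inducer", over 50% as "strong inducer".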

Staphylococcus aureus [16] = assay: Inhibition of biofilm formation in Staphylococcus aureus 29213 at 150 uM after 24 hrs by crystal violet staining-based assay relative to control; type: functional; conditions: Staphylococcus aureus, 29213, 24 h
Acinetobacter baumannii [17] = assay: Inhibition of biofilm formation in Acinetobacter baumannii 19606 at 150 uM after 24 hrs by crystal violet staining-based assay relative to control; type: functional; conditions: ATCC 19606 = CIP 70.34 = JCM 6841, 24 h
Staphylococcus aureus [18] = assay: Antimicrobial activity against methicillin-resistant Staphylococcus aureus BAA 44 assessed as effect on planktonic growth at 50 uM after 2 to 24 hrs; type: organism-based
How it was run: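 Growth-curve analysis of planktonic MRSA in the presence of each biofilm inducer at 50 μM, to check for toxicity.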

Escherichia coli [19] = assay: Inhibition of biofilm formation in Escherichia coli K-12 ER2718 at 150 uM after 24 hrs by crystal violet staining-based assay relative to control; type: functional; conditions: K-12 ER2718, 24 h
Staphylococcus aureus [20] = assay: Antimicrobial activity against Staphylococcus aureus 29213 assessed as effect on planktonic growth at PC75 after 2 to 24 hrs by colony count method; type: organism-based; conditions: in vivo
Staphylococcus aureus [21] = assay: Antimicrobial activity against Staphylococcus aureus 29213 assessed as effect on planktonic growth at PC50 after 2 to 24 hrs by colony count method; type: organism-based; conditions: in vivo
Staphylococcus aureus [22] = assay: Antimicrobial activity against Staphylococcus aureus 29213 assessed as effect on planktonic growth at PC25 after 2 to 24 hrs by colony count method; type: organism-based; conditions: in vivo
Staphylococcus aureus [23] = assay: Antimicrobial activity against Staphylococcus aureus 29213 assessed as effect on planktonic growth at PC75 after 2 to 24 hrs; type: organism-based; conditions: in vivo
Staphylococcus aureus [24] = assay: Antimicrobial activity against Staphylococcus aureus 29213 assessed as effect on planktonic growth at PC50 after 2 to 24 hrs; type: organism-based; conditions: in vivo
Staphylococcus aureus [25] = assay: Antimicrobial activity against Staphylococcus aureus 29213 assessed as effect on planktonic growth at PC25 after 2 to 24 hrs; type: organism-based; conditions: in vivo
Acinetobacter baumannii [26] = assay: Antimicrobial activity against Acinetobacter baumannii 19606 assessed as effect on planktonic growth at PC75 after 2 to 24 hrs by colony count method; design: species or system ATCC 19606
Acinetobacter baumannii [27] = assay: Antimicrobial activity against Acinetobacter baumannii 19606 assessed as effect on planktonic growth at PC50 after 2 to 24 hrs by colony count method; design: species or system ATCC 19606
Acinetobacter baumannii [28] = assay: Antimicrobial activity against Acinetobacter baumannii 19606 assessed as effect on planktonic growth at PC25 after 2 to 24 hrs by colony count method; design: species or system ATCC 19606
Acinetobacter baumannii [29] = assay: Antimicrobial activity against Acinetobacter baumannii 19606 assessed as effect on planktonic growth at PC75 after 2 to 24 hrs; design: species or system ATCC 19606
Acinetobacter baumannii [30] = assay: Antimicrobial activity against Acinetobacter baumannii 19606 assessed as effect on planktonic growth at PC50 after 2 to 24 hrs; design: species or system ATCC 19606
Acinetobacter baumannii [31] = assay: Antimicrobial activity against Acinetobacter baumannii 19606 assessed as effect on planktonic growth at PC25 after 2 to 24 hrs; design: species or system ATCC 19606
Escherichia coli [32] = assay: Antimicrobial activity against Escherichia coli K-12 ER2718 assessed as effect on planktonic growth at PC75 after 2 to 24 hrs by colony count method; type: organism-based; conditions: in vivo
Escherichia coli [33] = assay: Antimicrobial activity against Escherichia coli K-12 ER2718 assessed as effect on planktonic growth at PC50 after 2 to 24 hrs by colony count method; type: organism-based; conditions: in vivo
Escherichia coli [34] = assay: Antimicrobial activity against Escherichia coli K-12 ER2718 assessed as effect on planktonic growth at PC25 after 2 to 24 hrs by colony count method; type: organism-based
Escherichia coli [35] = assay: Antimicrobial activity against Escherichia coli K-12 ER2718 assessed as effect on planktonic growth at PC75 after 2 to 24 hrs; type: organism-based; conditions: in vivo
Escherichia coli [36] = assay: Antimicrobial activity against Escherichia coli K-12 ER2718 assessed as effect on planktonic growth at PC50 after 2 to 24 hrs; type: organism-based
Escherichia coli [37] = assay: Antimicrobial activity against Escherichia coli K-12 ER2718 assessed as effect on planktonic growth at PC25 after 2 to 24 hrs; type: organism-based
Staphylococcus aureus [38] = assay: Induction of biofilm formation in Staphylococcus aureus 29213 at 50 uM after 24 hrs by crystal violet staining-based assay relative to control; type: functional
How it was run: (§2)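 Static biofilm assay with compounds at 50 μM and crystal violet read-out, relative to an untreated control. Compounds increasing biofilm by less than 50% were called inducers, and by more than 50% strong inducers.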

Acinetobacter baumannii [39] = assay: Induction of biofilm formation in Acinetobacter baumannii 19606 at 50 uM after 24 hrs by crystal violet staining-based assay relative to control; type: functional, ATCC 19606 = CIP 70.34 = JCM 6841; how it was run: as §2
Escherichia coli [40] = assay: Induction of biofilm formation in Escherichia coli K-12 ER2718 at 50 uM after 24 hrs by crystal violet staining-based assay relative to control; type: functional; how it was run: as §2
Staphylococcus aureus [41] = assay: Antimicrobial activity against Staphylococcus aureus 29213 assessed as effect on planktonic growth at 50 uM after 2 to 24 hrs; type: organism-based
How it was run: (§3)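 Growth curve analysis of planktonic bacteria with each biofilm inducer at 50 μM, used to assess toxicity.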

Acinetobacter baumannii [42] = assay: Antimicrobial activity against Acinetobacter baumannii 19606 assessed as effect on planktonic growth at 50 uM after 2 to 24 hrs; design: species or system ATCC 19606; how it was run: as §3
Escherichia coli [43] = assay: Antimicrobial activity against Escherichia coli K-12 ER2718 assessed as effect on planktonic growth at 50 uM after 2 to 24 hrs; type: organism-based; how it was run: as §3
Staphylococcus aureus [44] = assay: Inhibition of biofilm formation in methicillin-resistant Staphylococcus aureus BAA 44 after 24 hrs by crystal violet staining-based assay; type: functional, organism-based; conditions: BAA 44, 24 h; how it was run: as §1
Acinetobacter baumannii [45] = assay: Inhibition of biofilm formation in Acinetobacter baumannii 19606 after 24 hrs by crystal violet staining-based assay; type: functional; conditions: ATCC 19606 = CIP 70.34 = JCM 6841, 24 h
How it was run: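 Compounds active in the 150 μM screen were taken into dose-response studies under static conditions with a crystal violet read-out. IC50 is the concentration that inhibits 50% of biofilm growth relative to an untreated control.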

`CCCCCCNC(=O)Cn1cc(Cc2c(Br)[nH]c3ccccc23)nn1` was tested, and the Activity (Staphylococcus aureus [1]) was “Non-toxic”, the Activity (Staphylococcus aureus [2]) was “Non-toxic” and the Activity (Staphylococcus aureus [3]) was “Non-toxic”. The Activity (Staphylococcus aureus [4]) was “Non-toxic”, the Activity (Staphylococcus aureus [5]) was “Non-toxic” and the Activity (Staphylococcus aureus [6]) was “Non-toxic”. The Activity (Staphylococcus aureus [7]) was “Non-toxic”, the Activity (Staphylococcus aureus [8]) was “Non-toxic” and the Activity (Acinetobacter baumannii [9]) was “Non-toxic”. The Activity (Escherichia coli [10]) was “Non-toxic”, the Activity (Staphylococcus aureus [11]) was “Non-toxic” and the Activity (Staphylococcus aureus [12]) was “Non-toxic”. For the same compound, the Activity (Acinetobacter baumannii [13]) was “Non-toxic”, the Activity (Escherichia coli [14]) was “Non-toxic” and the Activity (Staphylococcus aureus [15]) was <50%. For the same compound, the inhibition at 150 µM (Staphylococcus aureus [16]) was < 5%, the inhibition at 150 µM (Acinetobacter baumannii [17]) was 17% and the Activity (Staphylococcus aureus [18]) was “Non-toxic”. For the same compound, the inhibition at 150 µM (Escherichia coli [19]) was < 5%.

With `CCCCCCCc1ccc(C(=O)NCCn2cc(Cc3c(Br)[nH]c4ccccc34)nn2)cc1` the Activity (Staphylococcus aureus [1]) was “Non-toxic”, the Activity (Staphylococcus aureus [2]) was “Non-toxic” and the Activity (Staphylococcus aureus [3]) was “Non-toxic”. For the same compound, the Activity (Staphylococcus aureus [4]) was “Non-toxic”, the Activity (Staphylococcus aureus [5]) was “Non-toxic” and the Activity (Staphylococcus aureus [6]) was “Non-toxic”. The Activity (Staphylococcus aureus [20]) was “Non-toxic”, the Activity (Staphylococcus aureus [21]) was “Non-toxic” and the Activity (Staphylococcus aureus [22]) was “Non-toxic”. For the same compound, the Activity (Staphylococcus aureus [23]) was “Non-toxic”, the Activity (Staphylococcus aureus [24]) was “Non-toxic” and the Activity (Staphylococcus aureus [25]) was “Non-toxic”. For the same compound, the Activity (Acinetobacter baumannii [26]) was “Non-toxic”, the Activity (Acinetobacter baumannii [27]) was “Non-toxic” and the Activity (Acinetobacter baumannii [28]) was “Non-toxic”. The Activity (Acinetobacter baumannii [29]) was “Non-toxic”, the Activity (Acinetobacter baumannii [30]) was “Non-toxic” and the Activity (Acinetobacter baumannii [31]) was “Non-toxic”. For the same compound, the Activity (Escherichia coli [32]) was “Non-toxic”, the Activity (Escherichia coli [33]) was “Non-toxic” and the Activity (Escherichia coli [34]) was “Non-toxic”. For the same compound, the Activity (Escherichia coli [35]) was “Non-toxic”, the Activity (Escherichia coli [36]) was “Non-toxic” and the Activity (Escherichia coli [37]) was “Non-toxic”. The Activity (Staphylococcus aureus [7]) was “Non-toxic”, the Activity (Staphylococcus aureus [8]) was “Non-toxic” and the Activity (Acinetobacter baumannii [9]) was “Non-toxic”. The Activity (Escherichia coli [10]) was “Non-toxic”, the Activity (Staphylococcus aureus [11]) was “Non-toxic” and the Activity (Staphylococcus aureus [12]) was “Non-toxic”. The Activity (Acinetobacter baumannii [13]) was “Non-toxic”, the Activity (Escherichia coli [14]) was “Non-toxic” and the Activity (Staphylococcus aureus [15]) was >50%. The Activity (Staphylococcus aureus [38]) was <50%, the Activity (Acinetobacter baumannii [39]) was <50% and the Activity (Escherichia coli [40]) was <50%. For the same compound, the Activity (Staphylococcus aureus [18]) was “Non-toxic”, the Activity (Staphylococcus aureus [41]) was “Non-toxic” and the Activity (Acinetobacter baumannii [42]) was “Non-toxic”. The Activity (Escherichia coli [43]) was “Non-toxic”.

`O=C(Cn1cc(Cc2c(Br)[nH]c3ccccc23)nn1)Nc1ccccc1` was tested, and the Activity (Staphylococcus aureus [20]) was “Non-toxic”, the Activity (Staphylococcus aureus [21]) was “Non-toxic” and the Activity (Staphylococcus aureus [22]) was “Non-toxic”. The Activity (Staphylococcus aureus [23]) was “Non-toxic”, the Activity (Staphylococcus aureus [24]) was “Non-toxic” and the Activity (Staphylococcus aureus [25]) was “Non-toxic”. The Activity (Staphylococcus aureus [7]) was “Non-toxic”, the Activity (Staphylococcus aureus [8]) was “Non-toxic” and the Activity (Acinetobacter baumannii [9]) was “Non-toxic”. The Activity (Escherichia coli [10]) was “Non-toxic”, the Activity (Staphylococcus aureus [11]) was “Non-toxic” and the Activity (Staphylococcus aureus [12]) was “Non-toxic”. The Activity (Acinetobacter baumannii [13]) was “Non-toxic”, the Activity (Escherichia coli [14]) was “Non-toxic” and the Activity (Staphylococcus aureus [38]) was >50%. The IC50 (Staphylococcus aureus [44]) was 151 µM, the IC50 (Acinetobacter baumannii [45]) was 326 µM and the Activity (Staphylococcus aureus [41]) was “Non-toxic”. The inhibition at 150 µM (Escherichia coli [19]) was 12%.
